Holding throughout (assay type): functional
Assay [1] deals with Bacillus subtilis. Kind of assay: Antibacterial activity against Bacillus subtilis at MIC after 3 to 4 days. In a few lines: (§1)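 Agar well diffusion on seeded agar plates, 20 mL agar per dish, dried 1 h at 37 °C. Wells punched and loaded with test compound in DMSO at its MIC. DMSO-only control. Plates run in triplicate and kept 3-4 days at 37 °C. Inhibition zone diameter measured.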

Assay [2] deals with Pseudomonas aeruginosa. The assay can be described thus: Antibacterial activity against Pseudomonas aeruginosa ATCC 27853 after 16 to 18 hrs by […].
Assay [3] deals with Mycolicibacterium smegmatis. Kind of assay: Antitubercular activity against Mycobacterium smegmatis ATCC 19420 after 7 days by resazurin assay. The following applies: ATCC 19420, 168 h. The method in brief:
(§2)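 Middlebrook 7H9 broth with 10% OADC, culture adjusted to McFarland 2. 50 µL culture added to 150 µL fresh medium. Stocks at 2 mg/mL in DMF, tested first at 1, 10 and 100 µg/mL, then at 0.3125-5 µg/mL. DMF controls. After 7 days at 37 °C, 0.01% resazurin added. Blue-to-pink change read for MIC.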

Assay [4] concerns Mycobacterium tuberculosis. Kind of assay: Antitubercular activity against Mycobacterium tuberculosis H37Rv after 7 days by resazurin assay. To be noted: 168 h. In a few lines:
(§3)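 M. tuberculosis H37Rv ATCC 27294 grown in Middlebrook 7H9 broth with 10% OADC and adjusted to McFarland 2. Culture was diluted 1:4 into fresh medium. Compounds came from 2 mg/mL DMF stocks, screened first at 1, 10 and 100, then at 0.3125–5. DMF-only controls were included. After 7 days at 37 °C, 0.01% resazurin was added; a blue-to-pink change marked growth, and the MIC was read.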
On the technique in general: Alamar Blue is a resazurin reagent that responds to reducing activity.

Assay [5] deals with Aspergillus flavus. Kind of assay: Antifungal activity against Aspergillus flavus NCIM N0.524 at MIC after 3 to 4 days. The method in brief: (§4)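 Fungal suspension made by transferring a loopful of culture to 3 mL saline and seeding agar plates, 20 mL agar per dish, dried 1 h at 37 °C. Punched wells loaded with test compound in DMSO at its MIC. DMSO-only control. Triplicate plates held 3-4 days at 37 °C. Inhibition zone diameter measured.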

Assay [6] deals with Talaromyces marneffei. Kind of assay: Antifungal activity against Penicillium marneffei at MIC after 3 to 4 days. In a few lines: as §4
The test system of assay [7] is Staphylococcus aureus. Kind of assay: Antibacterial activity against Staphylococcus aureus ATCC 25923 after 16 to 18 hrs by serial plate dilution method.
Assay [8] concerns Mycolicibacterium fortuitum. Kind of assay: Antitubercular activity against Mycobacterium fortuitum ATCC 19542 after 7 days by resazurin assay. The following applies: ATCC 19542, 168 h. The method in brief: as §2
The subject of assay [9] is Escherichia coli. Kind of assay: Antibacterial activity against Escherichia coli ATCC 25922 at MIC after 3 to 4 days. The method in brief: as §1
Assay [10] concerns Aspergillus fumigatus. The assay can be described thus: Antifungal activity against Aspergillus fumigatus NCIM N0.902 at MIC after 3 to 4 days. The method in brief:
as §4

Assay [11] relates to Candida albicans. Kind of assay: Antifungal activity against Candida albicans after 3 to 4 days by serial plate dilution method.
In assay [12] the test system is Bacillus subtilis. The assay can be described thus: Antibacterial activity against Bacillus subtilis after 16 to 18 hrs by […].
Assay [13] has as its system Trichophyton mentagrophytes. Kind of assay: Antifungal activity against Trichophyton mentagrophytes after 3 to 4 days by serial plate dilution method.
The test system of assay [14] is Talaromyces marneffei. The assay can be described thus: Antifungal activity against Penicillium marneffei after 3 to 4 days by serial plate dilution method.
For assay [15], the system named is Escherichia coli. The assay can be described thus: Antibacterial activity against Escherichia coli ATCC 25922 after 16 to 18 hrs by […].
Assay [16] deals with Staphylococcus aureus. Kind of assay: Antibacterial activity against Staphylococcus aureus ATCC 25923 at […] after 3 to 4 days. In a few lines: as §1
The test system of assay [17] is Klebsiella pneumoniae. The assay can be described thus: Antibacterial activity against Klebsiella pneumoniae after 16 to 18 hrs by […].
In assay [18] the test system is Aspergillus flavus. The assay can be described thus: Antifungal activity against Aspergillus flavus NCIM N0.524 after 3 to 4 days by serial plate dilution method.
Assay [19] deals with Mycobacterium tuberculosis. The assay can be described thus: Antitubercular activity against Mycobacterium tuberculosis H37Rv assessed as growth inhibition after 7 days by resazurin assay. The method in brief:
as §3

In assay [20] the test system is Pseudomonas aeruginosa. The assay can be described thus: Antibacterial activity against Pseudomonas aeruginosa ATCC 27853 at MIC after 3 to 4 days. In a few lines:
as §1

The subject of assay [21] is Candida albicans. The assay can be described thus: Antifungal activity against Candida albicans at MIC after 3 to 4 days. The method in brief:
as §4

The test system of assay [22] is Aspergillus fumigatus. The assay can be described thus: Antifungal activity against Aspergillus fumigatus NCIM N0.902 after 3 to 4 days by serial plate dilution method.
Assay [23] deals with Klebsiella pneumoniae. The assay can be described thus: Antibacterial activity against Klebsiella pneumoniae at MIC after 3 to 4 days. In a few lines: as §1
The subject of assay [24] is Trichophyton mentagrophytes. Kind of assay: Antifungal activity against Trichophyton mentagrophytes at MIC after 3 to 4 days. The method in brief:
as §4

The structures appear in SMILES notation. Values after ≈ are worked out from the molar mass of the structure shown.

As a reminder, the MIC is the lowest concentration found to suppress growth. Low readings indicate inhibition by little substance, high ones a need for much substance.

Turning to `Nc1nc(COC(=O)Cc2ccccc2OC(F)(F)F)cs1`, the “diameter of the inhibition zone (DIZ)” value in [1] amounted to 11 mm; in [5], 16 mm; in assay [6], 16 mm; in assay [9] it was 11 mm; in assay [10], 16 mm; in assay [16] it was 11 mm. The “diameter of the inhibition zone (DIZ)” value in assay [20] is below 10 mm; in assay [21] it was 16 mm; in assay [23], below 10 mm; in assay [24] it was 16 mm. Besides, the MIC in assay [2] is 25 µg/mL (≈ 75.2 µM); in assay [3] it was above 100 µg/mL; in assay [4], 5 µg/mL (≈ 15 µM); in assay [7], 12.5 µg/mL (≈ 37.6 µM); in assay [8] it was above 100 µg/mL; in [11], 6.25 µg/mL (≈ 18.8 µM). Also, the MIC in [12] turned out to be 12.5 µg/mL (≈ 37.6 µM); in assay [13], 6.25 µg/mL (≈ 18.8 µM); in [14], 6.25 µg/mL (≈ 18.8 µM); in assay [15] it was 12.5 µg/mL (≈ 37.6 µM); in assay [17], 25 µg/mL (≈ 75.2 µM); in assay [18] it was 6.25 µg/mL (≈ 18.8 µM). Also, the MIC in [22] was found to be 6.25 µg/mL (≈ 18.8 µM). In addition, the “growth inhibition (GI)” value in [19] is given as below 90%.

`Nc1nc(COC(=O)c2cc(F)cc(C(F)(F)F)c2)cs1`: the “diameter of the inhibition zone (DIZ)” value in [1] was 11 mm; in [5], 16 mm; in [6] it was 16 mm; in [9], below 10 mm; in assay [10] it was 16 mm; in assay [16], 11 mm. Besides, the “diameter of the inhibition zone (DIZ)” value in [20] is 11 mm; in assay [21], 16 mm; in [23], below 10 mm; in [24], 16 mm. The MIC in assay [2] is 12.5 µg/mL (≈ 39 µM); in [3], above 100 µg/mL; in assay [4], 1 µg/mL (≈ 3.12 µM); in [7], 12.5 µg/mL (≈ 39 µM); in [8], 10 µg/mL (≈ 31.2 µM); in assay [11] it was 6.25 µg/mL (≈ 19.5 µM). Also, the MIC in assay [12] is 12.5 µg/mL (≈ 39 µM); in [13], 6.25 µg/mL (≈ 19.5 µM); in assay [14], 6.25 µg/mL (≈ 19.5 µM); in assay [15], 25 µg/mL (≈ 78.1 µM); in [17], 25 µg/mL (≈ 78.1 µM); in [18], 6.25 µg/mL (≈ 19.5 µM). 6.25 µg/mL (≈ 19.5 µM) was the least that counted as inhibitory in [22] (MIC). Further, the “growth inhibition (GI)” value in assay [19] was 90%.

Take `N#CCCc1cccc(C(=O)OCc2csc(N)n2)c1`: the “diameter of the inhibition zone (DIZ)” value in assay [1] is 16 mm; in assay [5], 16 mm; in assay [6], 16 mm; in assay [9], 16 mm; in assay [10], below 10 mm; in assay [16], 16 mm. For the same molecule, the “diameter of the inhibition zone (DIZ)” value is 16 mm in [20], 11 mm in assay [21], 11 mm in assay [23] and below 10 mm in assay [24]. The MIC in assay [2] was determined as 6.25 µg/mL (≈ 21.8 µM); in assay [3], 1 µg/mL (≈ 3.48 µM); in assay [4] it was 0.625 µg/mL (≈ 2.18 µM); in assay [7] it was 6.25 µg/mL (≈ 21.8 µM); in assay [8], 10 µg/mL (≈ 34.8 µM); in assay [11] it was 12.5 µg/mL (≈ 43.5 µM). Also, the MIC in [12] worked out at 6.25 µg/mL (≈ 21.8 µM); in assay [13] it was 25 µg/mL (≈ 87 µM); in assay [14], 6.25 µg/mL (≈ 21.8 µM); in assay [15], 6.25 µg/mL (≈ 21.8 µM); in [17], 12.5 µg/mL (≈ 43.5 µM); in assay [18] it was 6.25 µg/mL (≈ 21.8 µM). The molecule further had a minimum inhibitory concentration (MIC) in assay [22] of 25 µg/mL (≈ 87 µM). Further, in assay [19], the “growth inhibition (GI)” value came out at 95%.
